# Assay outcomes as filed in PubChem.
# Most compounds without a hit are left out; they make up all but 1.6% or so of the library.
# HNF4A DNA FP: change in binding of human HNF4 alpha to DNA; P41235; HNF4a-FITC DNA binding, fluorescence polarization, 1 h; activity change, % at 10 µM; 0.3% of 360,000 active; AID 1224865; in the data active = activity change above about 30%, passing the limit was not always enough
# Rpn11 inh: blocks the human proteasome subunit Rpn11. AID 588493. 0.59% of 360,000 active. calls only at 20 µM. O00487. human 26S proteasome, Ub4-pepOG fluorescence polarization; 20S core pre-blocked with epoxomicin;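 active = inhibition at 20 µM, scaled to each plate's controls, above about 33%, limit read from the data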
# Target sequence (O00487 whole entry, looked up): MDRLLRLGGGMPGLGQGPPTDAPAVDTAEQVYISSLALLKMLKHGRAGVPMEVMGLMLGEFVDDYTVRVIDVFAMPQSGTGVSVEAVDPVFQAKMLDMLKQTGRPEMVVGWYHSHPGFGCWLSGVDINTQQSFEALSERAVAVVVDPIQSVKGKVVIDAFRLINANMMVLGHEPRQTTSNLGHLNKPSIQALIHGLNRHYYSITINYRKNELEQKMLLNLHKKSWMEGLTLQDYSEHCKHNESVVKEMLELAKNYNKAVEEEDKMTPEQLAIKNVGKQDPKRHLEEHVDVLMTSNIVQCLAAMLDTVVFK
# PKA-R2B act: activates the human PKA-R2B holoenzyme complex; P22694+P31323; PKA-R2B holoenzyme dissociation, Cy5-IP20 fluorescence polarization; R2B truncated from residue 108, S112A mutant; 0% DMSO only, 100% 113 µM cGMP; activation, % at 11.4 µM; 0.079% of 340,000 active;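 active = activation above a cutoff set at the mean over all compounds plus 3 SD, cut at about 18% in these data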;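 also: higher means more holoenzyme dissociation and a rise in polarization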
# CSN deneddyl inh: CSN deneddylation inhibition. inhibition, % at 12.5 µM. 0.38% of 360,000 active. Purified CSN, SCF-Nedd8-OG deneddylation, fluorescence polarization. Q92905;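 active = pattern-corrected inhibition above about 35%, with an unprinted fluorescence ratio check between 0.5 and 1.5, limit read from the data, passing the limit was not always enough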;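 also: 0% = enzyme with substrate and 100% = substrate without enzyme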
# Target sequence (Q92905 whole entry, looked up, one chain of several): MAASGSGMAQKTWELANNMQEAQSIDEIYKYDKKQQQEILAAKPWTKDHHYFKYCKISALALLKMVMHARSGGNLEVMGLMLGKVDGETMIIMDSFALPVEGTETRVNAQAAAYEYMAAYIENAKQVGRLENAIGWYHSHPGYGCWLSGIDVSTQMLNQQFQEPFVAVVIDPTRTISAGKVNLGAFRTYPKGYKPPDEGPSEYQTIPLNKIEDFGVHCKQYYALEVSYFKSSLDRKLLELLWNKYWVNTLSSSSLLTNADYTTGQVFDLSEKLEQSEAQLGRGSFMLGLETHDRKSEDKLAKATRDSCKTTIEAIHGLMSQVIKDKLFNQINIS
#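 Assay system: HEK293T-derived human Csn5 enzyme; quantity: 0.24 nM enzyme; medium: Tris/NaCl/DTT buffer, pH 7.5; also added: substrate SCFSkp2-Nedd8OG, 10 nM; doses: 12.5 µM compound; schedule: 90 min reaction at room temperature; signal: FP; read-out: % inhibition of substrate cleavage by Csn5; benchmarks: substrate-only high control, full reaction low control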
# TPT1 inhibitor: inhibitors of Candida albicans tRNA 2'-phosphotransferase TPT1 | recombinant caTPT1, FP RNA substrate dephosphorylation | inhibition, % at 5 µM | 0.81% of 300,000 active;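 active = inhibition above the mean of all tested compounds plus 3 SD, set per screening campaign, cut at about 24% in these data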;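 also: plate controls were DMSO alone for no effect and ferristatin control at 100 nM for full effect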
# PKA-R1A activ: activates the PKA-R1A holoenzyme complex | P00514+P68181 | PKA-R1A dissociation, Cy5-IP20 fluorescence polarization; scaled: DMSO 0%, 113 µM cGMP 100% | activation, % at 11.4 µM | 0.083% of 340,000 active;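 active = percent activation above the mean of all tested compounds plus 3 SD, cut at about 19% in these data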;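 also: higher means more PKAc released from R1A so a rise in polarization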
# caTPT1 confirm: confirmation of Candida albicans TPT1 inhibitors | inhibition, % at 5 µM | recombinant caTPT1, fluorescence polarization, RNase T1 coupled | 74% of 2,400 active | shares compounds with TPT1 inhibitor | AID 2149;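 active = inhibition above the primary screen limit, the mean inhibition of all tested compounds plus 3 SD, cut at about 25% in these data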
# RNase T1 inh: blocks Aspergillus oryzae RNase T1, a TPT1 counter-screen | shares compounds with TPT1 inhibitor | RNase T1 cleavage, fluorescence polarization, 1536-well | inhibition, % at 5 µM | 83% of 2,400 active;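 active = inhibition above the solvent-only control well mean plus 3 SD, limit set per screening run, cut at about 23% in these data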;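 also: plate controls were DMSO wells with enzyme for no effect and wells without RNase T1 for full effect; inhibitors block cleavage so intact labeled substrate keeps polarization high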
# * = called active by the depositor; i = inactive; / = no result given.
SMILES,HNF4A DNA FP,Rpn11 inh,PKA-R2B act,CSN deneddyl inh,TPT1 inhibitor,PKA-R1A activ,caTPT1 confirm,RNase T1 inh
CCSc1ccc([C@@H]2[C@H]3C(=O)N(CC)C(=O)[C@H]3[C@]3(C(=O)OC)CCCCN23)cc1,11,i,4,6,24*,-1,39*,49*
COCCNC(=O)c1cc(-c2ccccc2)n(Cc2cc(C)no2)n1,2,i,-13,-4,-1,6,/,/
CC(C)CC1=NN2C(=N)/C(=C\c3coc4ccccc4c3=O)C(=O)N=C2S1,27,/,-2,-70,/,-13,/,/
Cc1ccc(S(=O)(=O)N(c2nc(N(C)C)nc(N(C)C)n2)n2cnnc2)cc1,-1,i,3,-3,29*,-13,7,12
CCOC(=O)COc1ccc(S(=O)(=O)N2CCN(c3ccccc3F)CC2)cc1,1,i,5,5,109*,0,7,10
O=S1(=O)CC2SC(=S)N(Cc3ccccc3)C2C1 (stereo unspecified),-1,i,/,3,1,/,/,/
O=C1/C(=C/N(C(=O)c2ccco2)c2ccc(Cl)cc2)Sc2ccccc21,13,i,-4,10,69*,-7,70*,82*
COc1ccc(/C=C/C(=O)c2ccncc2)c2ccccc12,1,i,-1,1,63*,1,73*,81*
COC(=O)c1sc2cc([N+](=O)[O-])cc(SCC(C)C)c2c1N,29,/,-6,21,43*,-2,29*,41*
Cc1sccc1C1C(C#N)=C(N)SC(N)=C1C#N,/,/,/,/,100*,/,70*,84*
Cc1nnc(SCC(=O)Nc2nccs2)o1,33,i,8,1,-3,0,/,/
Cc1ccc(-n2nnnc2SCC(=O)N2CC(=O)Nc3ccccc32)cc1,9,i,13,-1,28*,-2,36*,46*
CN(Cc1cccs1)C(=O)COc1ccc(-c2nnco2)cc1,3,i,-4,-3,-5,2,/,/
CCOC(=O)c1c(NC(=O)C(C)Sc2cccc[n+]2[O-])sc2c1CCN(Cc1ccccc1)C2 (stereo unspecified),4,i,-4,10,71*,-11,77*,86*
N#Cc1ccccc1CN1C(=O)S/C(=C/c2cccn2-c2ccc(C(=O)O)cc2)C1=O,-7,i,1,29,-3,1,/,/
CN(C)c1ccc(/C=C(\C#N)c2ccccn2)cc1,31,/,3,12,86*,-12,83*,92*
CCCCNc1c(-c2ccc(OC)c(SC3CCCCC3)c2)nc2cnccn12,12,i,-3,9,10,-1,/,/
CCOC(=O)CSc1nnc(-c2cc(OC)c(OC)c(OC)c2)o1,-2,i,-13,7,-9,-6,/,/
Cc1c(Cc2ccccc2)sc(/N=C/c2ccc3ccccc3c2)c1C(N)=O,13,i,-9,-1,56*,-12,8,13
NNC(=O)c1oc2nc(-c3cccs3)cc(-c3ccco3)c2c1N,16,i,2,-45,50*,-6,47*,57*
O=C(O)c1ccc(CN2C(=O)c3ccc(Oc4ccc([N+](=O)[O-])cc4)cc3C2=O)cc1,0,i,-5,-3,4,-14,/,/
CC(=O)Nc1ccc(S(=O)(=O)Nc2nc3ccccc3nc2Nc2ccc(N)cc2)cc1,40,/,-8,83,77*,5,62*,69*
Cc1ccc(C2=N/C(=C\c3c(C)nn(-c4ccccc4)c3N3CCCC3)C(=O)O2)cc1,-1,i,0,3,2,-4,/,/
O=C1c2c(O)cccc2C(C2OC(CO)[C@@H](O)[C@H](O)[C@H]2O)c2cc(CO)cc(O)c21 (stereo partly specified),-14,i,6,5,/,-1,/,/
CCCCCN1C=CC=C/C1=C\C=C(C#N)C#N,11,i,/,1,41*,/,44*,58*
SMILES,HNF4A DNA FP,Rpn11 inh,PKA-R2B act,CSN deneddyl inh,TPT1 inhibitor,PKA-R1A activ,caTPT1 confirm,RNase T1 inh
CCCc1[nH]nc2c1C(c1ccc(OCCN3CCOCC3)c(OC)c1)C(C#N)=C(N)O2 (stereo unspecified),2,i,-2,-1,-5,-4,/,/
COc1ccc2nc(-n3c(C)ccc3C)sc2c1,4,i,8,4,-1,6,/,/
COC(=O)C(C)N1C(=O)S/C(=C/c2cc(C)n(-c3ccccn3)c2C)C1=O (stereo unspecified),-1,i,-5,-1,-3,2,/,/
Cc1cc2nc(/C(C#N)=C\c3ccc(-c4ccccc4C(=O)O)o3)[nH]c2cc1C,148,/,-3,118,138*,5,145*,136*
COCCNC(=O)COCc1cc(-c2ccc3c(c2)OCO3)on1,0,i,-1,-2,-3,-9,/,/
CNc1ccc(Br)cc(C(=O)/C=C/c2ccc(OC)cc2)c1=O,-5,i,-1,24,53*,1,36*,46*
CC(C)(C)NC(=O)C[C@H]1C[C@H](C(=O)N2CCOCC2)[C@@]2(C)c3[nH]c4ccc(Cl)cc4c3CCN2C1=O,2,i,-6,2,/,1,/,/
CN1/C(=C\C=C2/SC(=S)NC2=O)C(C)(C)c2ccccc21,-4,/,-5,-101,106*,2,111*,106*
Cc1c(CNCCC2=CCCCC2)c(C(=O)O)c(C)n1Cc1ccccc1,0,i,-1,-3,-6,2,/,/
COc1cccc(-c2cc(C(=O)N/N=C/c3ccco3)c3ccccc3n2)c1,-1,i,-8,0,1,-8,/,/
COc1ccc(CNC(=O)CN(C2CCCCC2)S(C)(=O)=O)cc1,-5,i,-10,-5,3,3,/,/
O=[N+]([O-])c1ccc(N(c2ccccc2)c2ccccc2)cc1,1,/,9,9,30*,1,32*,46*
CCOc1ccc2nc(N3C(=O)/C(=C/c4ccccc4)NC3=S)sc2c1,-1,/,-6,19,26*,3,35*,45*
COc1ccc(C(=O)NCCS(=O)(=O)NCc2ccc(F)cc2)cc1,1,i,3,0,0,-5,/,/
